Laboratory results as given in ChEMBL document CHEMBL1137210, “DNA binding ligands with improved in vitro and in vivo potency against drug-resistant Staphylococcus aureus” (2004).
≈ marks a conversion by molar mass, not a printed value.

Assays:
Type in all cases: functional
Staphylococcus aureus [1] = experiment: Minimum inhibitory concentration required for antibacterial activity against methicillin-susceptible Staphylococcus aureus 13709
Staphylococcus aureus [2] = experiment: Minimum inhibitory concentration required for antibacterial activity against methicillin-resistant Staphylococcus aureus 27660
Staphylococcus aureus [3] = experiment: Minimum inhibitory concentration required for antibacterial activity against methicillin-resistant Staphylococcus aureus with 2% human plasma albumin
Summary of the method: (§1)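 MRSA ATCC 27660, with 2% human plasma albumin added to the test medium during MIC determination.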

Staphylococcus aureus [4] = experiment: Minimum inhibitory concentration required for antibacterial activity against methicillin-susceptible Staphylococcus aureus 13709; value ranges from <0.03-0.06
Staphylococcus aureus [5] = experiment: Minimum inhibitory concentration required for antibacterial activity against methicillin-resistant Staphylococcus aureus 27660; value ranges from 0.03-0.06
Staphylococcus aureus [6] = experiment: Minimum inhibitory concentration required for antibacterial activity against methicillin-resistant Staphylococcus aureus with 2% human plasma albumin; value ranges from 0.25-1; summary of the method: as §1
Mus musculus [7] = experiment: No. of mice survived infected intraperitoneally with methicillin-resistant Staphylococcus aureus after 5 days of treatment at a dose of 10 mg/kg (Total mice tested 5)
Summary of the method: (§2)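 Mouse peritonitis model: intraperitoneal infection with a 5–10 × LD50 inoculum of MRSA ATCC 27660. A single intravenous dose was given 1 h post-infection, alongside vehicle and vancomycin controls. Animals were monitored for 5 days, with survival as the primary endpoint; 5 mice per dose group.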

Mus musculus [8] = experiment: No. of mice survived infected intraperitoneally with methicillin-resistant Staphylococcus aureus after 5 days of treatment at a dose of 25 mg/kg (Total mice tested 5); conditions: route intravenous; summary of the method: as §2
Mus musculus [9] = experiment: No. of mice survived infected intraperitoneally with methicillin-resistant Staphylococcus aureus after 5 days of treatment at a dose of 1 mg/kg (Total mice tested 5); summary of the method: as §2
Mus musculus [10] = experiment: No. of mice survived infected intraperitoneally with methicillin-resistant Staphylococcus aureus after 5 days of treatment at a dose of 3 mg/kg (Total mice tested 5); summary of the method: as §2
Streptococcus pneumoniae = experiment: Minimum inhibitory concentration required for antibacterial activity against penicillin-resistant Streptococcus pneumoniae 51422
Enterococcus faecium = experiment: Minimum inhibitory concentration required for antibacterial activity against vancomycin-resistant Enterococcus faecium 51559
Staphylococcus aureus [11] = experiment: Minimum inhibitory concentration required for antibacterial activity against methicillin-resistant Staphylococcus aureus with 2% human plasma albumin; value ranges from 0.13-1; summary of the method: as §1
Staphylococcus aureus [12] = experiment: Minimum inhibitory concentration required for antibacterial activity against vancomycin-resistant Staphylococcus aureus HMC3
Staphylococcus aureus [13] = experiment: Minimum inhibitory concentration required for antibacterial activity against methicillin-resistant Staphylococcus aureus with 2% human plasma albumin; value ranges from 0.13-0.25; summary of the method: as §1
Staphylococcus aureus [14] = experiment: Minimum inhibitory concentration required for antibacterial activity against methicillin-resistant Staphylococcus aureus 27660; value ranges from 0.25-0.5
Staphylococcus aureus [15] = experiment: Minimum inhibitory concentration required for antibacterial activity against methicillin-resistant Staphylococcus aureus with 2% human plasma albumin; value ranges from 1-2; summary of the method: as §1
Staphylococcus aureus [16] = experiment: Minimum inhibitory concentration required for antibacterial activity against methicillin-susceptible Staphylococcus aureus 13709; value ranges from 0.13-0.06
Staphylococcus aureus [17] = experiment: Minimum inhibitory concentration required for antibacterial activity against methicillin-resistant Staphylococcus aureus with 4% human plasma albumin
Summary of the method: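 MIC against MRSA determined with 4% human plasma albumin present in the test medium.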

Staphylococcus aureus [18] = experiment: Minimum inhibitory concentration required for antibacterial activity against methicillin-susceptible Staphylococcus aureus 13709; value ranges from 0.03-0.06
Staphylococcus aureus [19] = experiment: Minimum inhibitory concentration required for antibacterial activity against methicillin-resistant Staphylococcus aureus 27660; value ranges from 0.06-0.13
[20] = Staphylococcus aureus, Plasma, read-out: MIC

| Compound | MIC (Staphylococcus aureus [1]) [mg/L] | MIC (Staphylococcus aureus [2]) [mg/L] | MIC (Staphylococcus aureus [3]; [20]) [mg/L] | Efficacy (Mus musculus [8]) | MIC (Streptococcus pneumoniae) [mg/L] | MIC (Enterococcus faecium) [mg/L] | other results |
| --- | --- | --- | --- | --- | --- | --- | --- |
| Cn1cc(NC(=O)c2ccc(NC(=O)c3cc(NC(=O)c4cc5ccccc5cn4)cn3C)cc2)cc1C(=O)NCCN1CCN(CCO)CC1 | 32 (≈ 46.3 µM) | 16 (≈ 23.1 µM) | > 32 | – | – | – | – |
| COC1CCN(CCNC(=O)c2cc(NC(=O)c3ccc(NC(=O)c4cc(NC(=O)c5cc6ccccc6cn5)cn4C)cc3)cn2C)CC1 | 1 (≈ 1.48 µM) | 1 (≈ 1.48 µM) | 8 (≈ 11.8 µM) | – | – | – | – |
| Cn1cc(NC(=O)c2cc3ccccc3cn2)cc1C(=O)Nc1ccc(C(=O)Nc2cn(C)c(C(=O)NCCN3CCC(O)CC3)n2)cc1 | – | – | – | 5 | – | – | MIC (Staphylococcus aureus [4]): 0.06 mg/L (≈ 0.0904 µM); MIC (Staphylococcus aureus [5]): 0.06 mg/L (≈ 0.0904 µM); MIC (Staphylococcus aureus [6]): 1 mg/L (≈ 1.51 µM); Efficacy (Mus musculus [7]): 5; Efficacy (Mus musculus [9]): 0; Efficacy (Mus musculus [10]): 2 |
| Cn1cc(NC(=O)c2ccc(NC(=O)c3nc(NC(=O)c4cc5ccccc5cn4)cn3C)cc2)nc1C(=O)NCCN1CCOCC1 | 0.13 (≈ 0.2 µM) | 0.06 (≈ 0.0922 µM) | 1 (≈ 1.54 µM) | – | 0.25 (≈ 0.384 µM) | 0.13 (≈ 0.2 µM) | – |
| Cn1cc(NC(=O)c2ccc(NC(=O)c3nc(NC(=O)c4cc5ccccc5cn4)cn3C)cc2)cc1C(=O)NCCN1CCOCC1 | 2 (≈ 3.08 µM) | 16 (≈ 24.6 µM) | 32 (≈ 49.3 µM) | – | 0.5 (≈ 0.77 µM) | 0.5 (≈ 0.77 µM) | – |
| Cn1cc(NC(=O)c2cc3cc4c(cc3s2)OCO4)cc1C(=O)Nc1ccc(C(=O)Nc2cn(C)c(C(=O)NCCN3CCC(O)CC3)n2)cc1 | 0.008 (≈ 0.0112 µM) | 0.008 (≈ 0.0112 µM) | – | – | – | – | MIC (Staphylococcus aureus [11]): 1 mg/L (≈ 1.4 µM); Efficacy (Mus musculus [9]): 3; MIC (Staphylococcus aureus [12]): 0.008 mg/L (≈ 0.0112 µM); Efficacy (Mus musculus [10]): 4 |
| COC1CCN(CCNC(=O)c2nc(NC(=O)c3ccc(NC(=O)c4cc(NC(=O)c5cc6ccccc6cn5)cn4C)cc3)cn2C)CC1 | 0.03 (≈ 0.0443 µM) | 0.03 (≈ 0.0443 µM) | – | 2 | – | – | MIC (Staphylococcus aureus [13]): 0.25 mg/L (≈ 0.369 µM) |
| COCCN(CCNC(=O)c1nc(NC(=O)c2ccc(NC(=O)c3cc(NC(=O)c4cc5ccccc5cn4)cn3C)cc2)cn1C)CCOC | – | – | – | 0 | – | – | MIC (Staphylococcus aureus [14]): 0.5 mg/L (≈ 0.719 µM); MIC (Staphylococcus aureus [15]): 2 mg/L (≈ 2.87 µM); MIC (Staphylococcus aureus [16]): 0.13 mg/L (≈ 0.187 µM) |
| Cn1cc(NC(=O)c2cc3ccccc3cn2)cc1C(=O)Nc1ccc(C(=O)Nc2cn(C)c(C(=O)NCCN3CCN(CCO)CC3)n2)cc1 | 0.06 (≈ 0.0866 µM) | 0.06 (≈ 0.0866 µM) | 1 (≈ 1.44 µM) | 5 | – | – | – |
| COCCN(CCNC(=O)c1cc(NC(=O)c2ccc(NC(=O)c3cc(NC(=O)c4cc5ccccc5cn4)cn3C)cc2)cn1C)CCOC | 4 (≈ 5.76 µM) | 8 (≈ 11.5 µM) | 32 (≈ 46.1 µM) | – | – | – | – |
| Cn1cc(NC(=O)c2ccc(NC(=O)c3cc(NC(=O)c4cc5ccccc5cn4)cn3C)cc2)cc1C(=O)NCCN1CCC(O)CC1 | 0.5 (≈ 0.754 µM) | 0.5 (≈ 0.754 µM) | – | – | – | – | MIC (Staphylococcus aureus [17]): 16 mg/L (≈ 24.1 µM) |
| Cn1cc(NC(=O)c2cc3ccccc3cn2)cc1C(=O)Nc1ccc(C(=O)Nc2cn(C)c(C(=O)NCCN3CCOCC3)n2)cc1 | 0.008 (≈ 0.0123 µM) | 0.008 (≈ 0.0123 µM) | 0.13 (≈ 0.2 µM) | – | 0.03 (≈ 0.0462 µM) | 0.008 (≈ 0.0123 µM) | Efficacy (Mus musculus [7]): 1; MIC (Staphylococcus aureus [12]): 0.008 mg/L (≈ 0.0123 µM) |
| Cn1cc(NC(=O)c2ccc(NC(=O)c3cc(NC(=O)c4cc5ccccc5cn4)cn3C)cc2)cc1C(=O)NCCN1CCOCC1 | 0.06 (≈ 0.0925 µM) | 0.06 (≈ 0.0925 µM) | 1 (≈ 1.54 µM) | 5 | 0.06 (≈ 0.0925 µM) | 1 (≈ 1.54 µM) | MIC (Staphylococcus aureus [18]): 0.06 mg/L (≈ 0.0925 µM); MIC (Staphylococcus aureus [19]): 0.13 mg/L (≈ 0.2 µM); Efficacy (Mus musculus [7]): 3; MIC (Staphylococcus aureus [3]): 1 mg/L (≈ 1.54 µM); MIC (Staphylococcus aureus [12]): 0.25 mg/L (≈ 0.385 µM); Efficacy (Mus musculus [10]): 0 |
